Measurements taken from ChEMBL document CHEMBL4020840, “Synthesis and Biological Evaluation of Selenium-Containing 4-Anilinoquinazoline Derivatives as Novel Antimitotic Agents” (J Med Chem, 2018).

Legend:
[1] = test system: A549; experiment: Induction of apoptosis in human A549 cells assessed as necrotic cells at 4 nM after 24 hrs by Annexin V-FITC/propidium iodide staining based flow cytometry (reference value: 0.10%); type: functional
[2] = test system: A549; experiment: Induction of mitochondrial membrane disruption in human A549 cells assessed as cells with mitochondrial membrane potential loss at 2 nM after 48 hrs by JC1 staining based flow cytometry (reference value: 0.82%); type: functional
[3] = test system: A549; experiment: Induction of apoptosis in human A549 cells assessed as necrotic cells at 2 nM after 48 hrs by Annexin V-FITC/propidium iodide staining based flow cytometry relative to control; type: functional
[4] = test system: A549; experiment: Induction of mitochondrial membrane disruption in human A549 cells assessed as cells with intact mitochondrial membrane at 8 nM after 48 hrs by JC1 staining based flow cytometry (reference value: 99.13%); type: functional
[5] = test system: MGC-803; experiment: Antiproliferative activity against human MGC803 cells after 48 hrs by MTT assay; type: functional, cell-based; details: MGC-803, 48 h
In short: (§1)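 MTT assay: log-phase cells plated at 5 × 10³/well for 24 h, then exposed to a range of test concentrations for 48 h. MTT (5 mg/mL) added for 4 h, formazan dissolved in DMSO, absorbance read at 570 nm. IC50 is the concentration giving 50% growth inhibition, from dose-response curves; at least three independent experiments, mean ± SE.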

[6] = test system: LoVo; experiment: Growth inhibition of human LoVo cells after 48 hrs by MTT assay; type: functional, cell-based; in short: as §1
[7] = test system: A549; experiment: Induction of apoptosis in human A549 cells assessed as live cells at 4 nM after 48 hrs by Annexin V-FITC/propidium iodide staining based flow cytometry (reference value: 98.49%); type: functional
[8] = test system: A549; experiment: Cell cycle arrest in human A549 cells assessed as accumulation at G2/M phase at 4 nM after 12 hrs by propidium iodide staining based flow cytometry (reference value: 10.13%); type: functional
In short: (§2)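 A549 seeded in six-well plates at 3 × 10⁵ cells/well and treated for 12 or 24 h; vehicle 0.01% DMSO. Cells fixed overnight in ice-cold 70% ethanol, treated with RNase A at 37 °C for 30 min, then stained with PI at 4 °C for 30 min. About 10 000 events acquired by flow cytometry at 488 nm; three experiments.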

[9] = Selectivity index, ratio of IC50 for human BJ cells to IC50 for human A549 cells; type: functional
In short: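 MTT assay in normal cells and A549: seeding at 5 × 10³ cells/well for 24 h, 48 h compound exposure, then 5 mg/mL MTT for 4 h, DMSO solubilisation and absorbance at 570 nm. IC50 values came from dose–response curves of at least three independent experiments. Selectivity ratio = IC50 in normal cells / IC50 in A549.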

[10] = test system: A549; experiment: Induction of apoptosis in human A549 cells assessed as early apoptotic cells at 2 nM after 24 hrs by Annexin V-FITC/propidium iodide staining based flow cytometry (reference value: 0.98%); type: functional
[11] = test system: BJ; experiment: Antiproliferative activity against human BJ cells after 48 hrs by MTT assay; type: cell-based; in short: as §1
[12] = test system: HepG2; experiment: Growth inhibition of human HepG2 cells after 48 hrs by MTT assay; type: functional, cell-based; details: HepG2, 48 h; in short: as §1
[13] = test system: MDA-MB-231; experiment: Growth inhibition of human MDA-MB-231 cells after 48 hrs by MTT assay; type: functional, cell-based; details: MDA-MB-231, 48 h; in short: as §1
[14] = test system: A549; experiment: Induction of apoptosis in human A549 cells assessed as necrotic cells at 2 nM after 24 hrs by Annexin V-FITC/propidium iodide staining based flow cytometry (reference value: 0.10%); type: functional
[15] = test system: A549; experiment: Induction of mitochondrial membrane disruption in human A549 cells assessed as cells with intact mitochondrial membrane at 2 nM after 48 hrs by JC1 staining based flow cytometry (reference value: 99.13%); type: functional
[16] = test system: A549; experiment: Induction of apoptosis in human A549 cells assessed as early apoptotic cells at 2 nM after 48 hrs by Annexin V-FITC/propidium iodide staining based flow cytometry (reference value: 1.48%); type: functional
[17] = test system: A549; experiment: Induction of apoptosis in human A549 cells assessed as late apoptotic cells at 2 nM after 24 hrs by Annexin V-FITC/propidium iodide staining based flow cytometry (reference value: 0.08%); type: functional
[18] = test system: A549; experiment: Cell cycle arrest in human A549 cells assessed as accumulation at G2/M phase at 4 nM after 24 hrs by propidium iodide staining based flow cytometry (reference value: 10.13%); type: functional; in short: as §2
[19] = test system: A549; experiment: Induction of apoptosis in human A549 cells assessed as late apoptotic cells at 2 nM after 48 hrs by Annexin V-FITC/propidium iodide staining based flow cytometry (reference value: 0.03%); type: functional
[20] = test system: A549; experiment: Growth inhibition of human A549 cells after 48 hrs by MTT assay; type: functional, cell-based; details: A549, 48 h
[21] = test system: MCF7; experiment: Antiproliferative activity against human MCF7 cells after 48 hrs by MTT assay; type: functional, cell-based; details: MCF7, 48 h; in short: as §1
[22] = test system: A549; experiment: Induction of apoptosis in human A549 cells assessed as live cells at 4 nM after 24 hrs by Annexin V-FITC/propidium iodide staining based flow cytometry (reference value: 98.84%); type: functional
[23] = test system: A549; experiment: Induction of apoptosis in human A549 cells assessed as early apoptotic cells at 4 nM after 24 hrs by Annexin V-FITC/propidium iodide staining based flow cytometry (reference value: 0.98%); type: functional
[24] = test system: HCT-116; experiment: Growth inhibition of human HCT116 cells after 48 hrs by MTT assay; type: functional, cell-based; details: HCT-116, 48 h; in short: as §1
[25] = test system: RKO; experiment: Growth inhibition of human RKO cells after 48 hrs by MTT assay; type: functional, cell-based; in short: as §1
[26] = test system: A549; experiment: Induction of mitochondrial membrane disruption in human A549 cells assessed as cells with intact mitochondrial membrane at 4 nM after 48 hrs by JC1 staining based flow cytometry (reference value: 99.13%); type: functional
[27] = Inhibition of porcine brain tubulin polymerization measured every 60 secs for 90 mins by DAPI staining based fluorescence assay; design: species or system Sus scrofa
In short: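 Purified tubulin was tested in a kit assay. Final buffer: 80 mM PIPES sesquisodium (pH 6.9), 2.0 mM MgCl₂, 0.5 mM EGTA, 1 mM GTP, 10.2% glycerol. Compound (0.1–10 μM) was prewarmed at 37 °C for 1 min before tubulin was added. DAPI reporter fluorescence (ex 340 / em 410 nm) was read every 60 s for 90 min. Area under the curve gave percent inhibition versus control and the IC50.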

[28] = Growth inhibition of human HepG2/DOX cells after 48 hrs by MTT assay; type: functional, cell-based; in short: as §1
[29] = Antiproliferative activity against HLF after 48 hrs by MTT assay; type: cell-based; details: Homo sapiens; in short: as §1
[30] = test system: A549; experiment: Induction of apoptosis in human A549 cells assessed as early apoptotic cells at 4 nM after 48 hrs by Annexin V-FITC/propidium iodide staining based flow cytometry (reference value: 1.48%); type: functional
[31] = test system: A549; experiment: Induction of apoptosis in human A549 cells assessed as late apoptotic cells at 4 nM after 24 hrs by Annexin V-FITC/propidium iodide staining based flow cytometry (reference value: 0.08%); type: functional
[32] = test system: A549; experiment: Induction of apoptosis in human A549 cells assessed as live cells at 2 nM after 48 hrs by Annexin V-FITC/propidium iodide staining based flow cytometry (reference value: 98.49%); type: functional
[33] = test system: L02; experiment: Antiproliferative activity against human LO2 cells after 48 hrs by MTT assay; type: cell-based; details: L02, 48 h; in short: as §1

Q: Which Activity [1] does the source give for C[Se]c1ccc(N(C)c2nc(C)nc3ccccc23)cc1 here?
A: The Activity was 2.28%.

Q: And the Activity [2]?
A: Its Activity is 15.85%.

Q: What about the Activity [3] of the same compound?
A: Its Activity is 3.19%.

Q: And the Activity [4]?
A: Its Activity is 36.52%.

Q: What about the IC50 [5] of the same compound?
A: Its IC50 is 7 nM.

Q: What about the IC50 [6] of the same compound?
A: Its IC50 is 9 nM.

Q: What about the Activity [7] of the same compound?
A: Its Activity is 10.31%.

Q: What about the Activity [8] of the same compound?
A: The Activity was 67.1%.

Q: What about the “Ratio IC50” value [9] of the same compound?
A: The value was 9.5.

Q: And the Activity [10]?
A: The Activity was 16.35%.

Q: And the IC50 [11]?
A: The IC50 was 19 nM.

Q: What about the IC50 [12] of the same compound?
A: Its IC50 is 4 nM.

Q: And the IC50 [13]?
A: The IC50 was 4 nM.

Q: What about the Activity [14] of the same compound?
A: Its Activity is 0.9%.

Q: What about the Activity [15] of the same compound?
A: The Activity was 83.86%.

Q: What about the Activity [16] of the same compound?
A: The Activity was 26.51%.

Q: What about the Activity [17] of the same compound?
A: Its Activity is 3.82%.

Q: And the Activity [18]?
A: The Activity was 87.16%.

Q: And the Activity [19]?
A: Its Activity is 20.5%.

Q: What about the IC50 [20] of the same compound?
A: Its IC50 is 2 nM.

Q: And the IC50 [21]?
A: The IC50 was 10 nM.

Q: What about the Activity [22] of the same compound?
A: The Activity was 64.86%.

Q: What about the Activity [23] of the same compound?
A: Its Activity is 26.51%.

Q: What about the IC50 [24] of the same compound?
A: Its IC50 is 3 nM.

Q: And the IC50 [25]?
A: Its IC50 is 4 nM.

Q: And the Activity [26]?
A: Its Activity is 56.98%.

Q: And the IC50 [27]?
A: Its IC50 is 1890 nM.

Q: What about the IC50 [28] of the same compound?
A: The IC50 was 8 nM.

Q: And the IC50 [29]?
A: Its IC50 is 20 nM.

Q: What about the Activity [30] of the same compound?
A: The Activity was 54.14%.

Q: And the Activity [31]?
A: The Activity was 6.35%.

Q: And the Activity [32]?
A: The Activity was 49.81%.

Q: What about the IC50 [33] of the same compound?
A: Its IC50 is 19 nM.
